Measured values from ChEMBL document CHEMBL2331310 (Bioorg Med Chem Lett, 2013).
Calls of active or inactive are those of the source. No cut-off for these calls is given here.

Columns and labels:
DU-145 [1] = experiment: Cytotoxicity against human DU145 cells expressing AGT after 4 to 24 hrs by clonogenic assay in presence of 100 uM of AGT inhibitor O6-BG; assay type: functional, cell-based
Summary of the method: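 DU145 cells (42,000 AGT molecules/cell) were pretreated with 100 μM O6-BG for 2 h, then exposed to graded drug concentrations. Cytotoxicity was then assessed.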

DU-145 [2] = experiment: Induction of AGT ablation in human DU145 cells assessed as [benzene-3H]-O6-benzylguanine binding at 80 uM after 4 hrs; assay type: functional
Summary of the method: (§1)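 DU145 human prostate carcinoma cells (about 42,000 AGT molecules/cell) were treated with 80 μM agent for 2 h or 4 h. Remaining AGT level was then measured relative to untreated cells.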

DU-145 [3] = experiment: Induction of AGT ablation in human DU145 cells assessed as [benzene-3H]-O6-benzylguanine binding at 80 uM after 2 hrs; assay type: functional; summary of the method: as §1
L1210 = experiment: Binding affinity to mouse L1210 cell DNA assessed as DNA cross-linking activity at 10 to 50 uM using H33258 dye by rapid DNA renaturation assay; assay type: cell-based
DU-145 [4] = experiment: Cytotoxicity against human DU145 cells expressing AGT at 10 to 80 uM after 4 hrs by clonogenic assay; assay type: functional, cell-based
Summary of the method: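 DU145 human prostate carcinoma cells, which naturally express about 42,000 AGT molecules/cell, were exposed to graded drug concentrations for 4 h or 24 h. Cytotoxicity was expressed as LC50.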

[5] = Half life in 1 mM potassium phosphate buffer at pH 7.4 at 50 uM by spectrophotometric analysis; assay type: physicochemical
DU-145 [6] = experiment: Ratio of laromustine IC50 for compound IC50 for human DU145 cells expressing AGT; assay type: functional
DU-145 [7] = experiment: Cytotoxicity against human DU145 cells expressing AGT after 4 to 24 hrs by clonogenic assay; assay type: functional; details: read-out: LC50 (the source's name)
Summary of the method: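 Human prostate carcinoma cells with natural AGT expression (42,000 molecules/cell) were exposed to graded concentrations for 4 h or 24 h. LC50 was read from cytotoxicity curves.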

EMT6 [8] = experiment: Ratio of laromustine IC50 for compound IC50 for mouse AGT negative EMT6 cells; assay type: functional
EMT6 [9] = experiment: Cytotoxicity against mouse AGT negative EMT6 cells under aerobic conditions after 4 to 24 hrs by clonogenic assay; assay type: functional, cell-based; details: for CC50: read-out: LC50 (the source's name)
Summary of the method: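 Murine mammary carcinoma cells lacking AGT expression were exposed to graded concentrations for short (4 h) or long (24 h) periods. LC50 was taken from cytotoxicity curves.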

Row | Compound | Activity (DU-145 [1]) | Activity (DU-145 [2]) | Activity (DU-145 [3]) | Activity (L1210) | Activity (DU-145 [4]) | half-life at 50 µM [5] [min] | Ratio IC50 (DU-145 [6]) | CC50 (DU-145 [7]) [µM] | Ratio IC50 (EMT6 [8]) | CC50 (EMT6 [9]) [µM] | IC50 (EMT6 [9]) [µM]
1 | CN(N=O)C(=O)N(N(CCCl)S(C)(=O)=O)S(C)(=O)=O | Active | >90% | >80% | Active | Active | 10 | >12 | 6.3 | 12 | 0.7 | –
2 | CS(=O)(=O)NN(CCCl)S(C)(=O)=O [VPN-4090CE] | – | – | – | Active | – | 0.55 | – | – | – | – | –
3 | CNC(=O)N(N(CCCl)S(C)(=O)=O)S(C)(=O)=O [LAROMUSTINE] | Active | – | – | Active | Active | – | – | > 80 | – | 8.3 | –
4 | CN(NS(C)(=O)=O)S(C)(=O)=O | – | – | – | – | – | – | – | 1600 | – | – | 3000
5 | CN(N(C(=O)N(CCCl)N=O)S(C)(=O)=O)S(C)(=O)=O | Active | Active | Active | Active | Active | 13.4 | – | – | – | – | –
